Data published in ChEMBL document CHEMBL3351600, “Sulfur, selenium and tellurium pseudopeptides: synthesis and biological evaluation” (Bioorg Med Chem, 2014).

Legend:
CAKI-1 = experiment: Growth inhibition of human CAKI-1 cells after 48 hrs; assay type: functional; conditions: CAKI-1, 48 h
Procedure, shortened: (§1)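 NCI-60 human tumour cell line panel screen run at the US National Cancer Institute under its standard cytotoxicity protocol. It covers leukaemia, NSCLC, colon, CNS, melanoma, ovarian, renal, prostate and breast lines. An initial single-dose test was followed by five-dose testing with 48 h compound exposure.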

[1] = Growth inhibition of human RXF393 cells after 48 hrs; assay type: functional; conditions: RXF 393, 48 h; procedure, shortened: as §1
[2] = Growth inhibition of human UO31 cells after 48 hrs; assay type: functional; conditions: UO-31, 48 h
Procedure, shortened: (§2)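 Run by the NCI 58-cell-line screen under its standard cytotoxicity protocol. Compounds were first tested at a single dose, then at five doses. Cells were exposed to compound for 48 h.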

DU-145 = experiment: Growth inhibition of human DU145 cells after 48 hrs; assay type: functional; conditions: DU-145, 48 h; procedure, shortened: as §1
[3] = Growth inhibition of human BT549 cells after 48 hrs; assay type: functional; conditions: BT-549, 48 h; procedure, shortened: as §1
MDA-MB-468 = experiment: Growth inhibition of human MDA-MB-468 cells after 48 hrs; assay type: functional; conditions: MDA-MB-468, 48 h; procedure, shortened: as §1
MCF7 = experiment: Cytotoxicity against human MCF7 cells assessed as cell viability after 24 hrs incubation by MTT assay; assay type: functional, cell-based; conditions: MCF7, 24 h
Procedure, shortened: (§3)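 Cell lines came from DSMZ; primary human fibroblasts served as non-cancer controls. Cells were grown in medium with 10% FCS, seeded at 50,000 cells/ml, and grown 2 days at 37 °C, 10% CO2. Serial dilutions were then added for 24 h. MTT (final 0.5 mg/ml) was added for 2 h. Formazan was pelleted, PBS-washed, dissolved in isopropanol/0.4% HCl and read at 590 nm. Two parallel experiments were run. IC50 was taken as the concentration giving 50% of untreated-control absorbance.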

A-431 = experiment: Cytotoxicity against human A431 cells assessed as cell viability after 24 hrs incubation by MTT assay; assay type: functional, cell-based; conditions: A-431, 24 h; procedure, shortened: as §3
[4] = Octanol-water partition coefficient, log P of the compound by HPLC analysis; assay type: physicochemical
Procedure, shortened: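 Lipophilicity was measured by reversed-phase HPLC on a Nucleosil C18 column with isocratic water/methanol (3:1) at 0.5 ml/min and UV detection at 230 and 245 nm. Dead time was set with thiourea (t0 0.728 min). Retention factor was k = (tR − t0)/t0, and log P came from a calibration against at least six reference compounds.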

K562 = experiment: Growth inhibition of human K562 cells after 48 hrs; assay type: functional; conditions: K562, 48 h; procedure, shortened: as §1
A549 = experiment: Growth inhibition of human A549/ATCC cells after 48 hrs; assay type: functional; conditions: A549, 48 h; procedure, shortened: as §1
[5] = Growth inhibition of human EKVX cells after 48 hrs; assay type: functional; procedure, shortened: as §1
HOP-62 = experiment: Growth inhibition of human HOP62 cells after 48 hrs; assay type: functional; conditions: HOP-62, 48 h; procedure, shortened: as §1
[6] = Growth inhibition of human HOP92 cells after 48 hrs; assay type: functional; conditions: HOP-92, 48 h; procedure, shortened: as §1
NCI-H322M = experiment: Growth inhibition of human NCI-H322M cells after 48 hrs; assay type: functional; conditions: read-out: pLC50 (the source's name) (converted); procedure, shortened: as §1
NCI-H460 = experiment: Growth inhibition of human NCI-H460 cells after 48 hrs; assay type: functional; conditions: NCI-H460, 48 h; procedure, shortened: as §1
NCI-H522 = experiment: Growth inhibition of human NCI-H522 cells after 48 hrs; assay type: functional; conditions: NCI-H522, 48 h; procedure, shortened: as §1
[7] = Growth inhibition of human HCT116 cells after 48 hrs; assay type: functional; conditions: HCT-116, 48 h; procedure, shortened: as §1
HT-29 = experiment: Growth inhibition of human HT-29 cells after 48 hrs; assay type: functional; conditions: HT-29, 48 h; procedure, shortened: as §1
SW-620 = experiment: Growth inhibition of human SW620 cells after 48 hrs; assay type: functional; conditions: SW-620, 48 h; procedure, shortened: as §2
SF-268 = experiment: Growth inhibition of human SF268 cells after 48 hrs; assay type: functional; conditions: SF-268, 48 h; procedure, shortened: as §1
[8] = Growth inhibition of human SF539 cells after 48 hrs; assay type: functional; conditions: SF-539, 48 h; procedure, shortened: as §1
U-251 = experiment: Growth inhibition of human U251 cells after 48 hrs; assay type: functional; conditions: U-251, 48 h; procedure, shortened: as §2
SK-MEL-28 = experiment: Growth inhibition of human SK-MEL-28 cells after 48 hrs; assay type: functional; conditions: SK-MEL-28, 48 h; procedure, shortened: as §1
SK-MEL-5 = experiment: Growth inhibition of human SK-MEL-5 cells after 48 hrs; assay type: functional; conditions: SK-MEL-5, 48 h; procedure, shortened: as §2
[9] = Growth inhibition of human UACC62 cells after 48 hrs; assay type: functional; conditions: UACC-62, 48 h; procedure, shortened: as §2
IGROV-1 = experiment: Growth inhibition of human IGROV1 cells after 48 hrs; assay type: functional; conditions: IGROV-1, 48 h; procedure, shortened: as §1
[10] = Growth inhibition of human OVCAR3 cells after 48 hrs; assay type: functional; conditions: OVCAR-3, 48 h; procedure, shortened: as §1
[11] = Growth inhibition of human OVCAR8 cells after 48 hrs; assay type: functional; conditions: OVCAR-8, 48 h; procedure, shortened: as §1
[12] = Growth inhibition of human NCI-ADR-RES cells after 48 hrs; assay type: functional; procedure, shortened: as §1
SK-OV-3 = experiment: Growth inhibition of human SKOV3 cells after 48 hrs; assay type: functional; conditions: SK-OV-3, 48 h; procedure, shortened: as §2
[13] = read-out: pLC50 (the source's name) (converted)

COc1ccc(N(CC(=O)NCCC[Te]c2ccccc2)C(=O)c2ccccc2)cc1
GI50 (CAKI-1): 2.95 µM
LC50 (CAKI-1): > 100 µM
TGI (CAKI-1; read-out: pTGI (converted)): 14.8 µM
GI50 [1]: 12 µM
LC50 [1]: 75.9 µM
TGI ([1]; read-out: pTGI (converted)): 30.2 µM
GI50 [2]: 2.75 µM
LC50 [2]: 95.5 µM
TGI ([2]; read-out: pTGI (converted)): 11 µM
GI50 (DU-145): 3.89 µM
LC50 (DU-145): 64.6 µM
TGI (DU-145; read-out: pTGI (converted)): 13.8 µM
GI50 [3]: 2.4 µM
LC50 (concentration killing 50% of cells) [3]: > 100 µM
TGI ([3]; read-out: pTGI (converted)): 8.71 µM
GI50 (MDA-MB-468): 4.27 µM
LC50 (MDA-MB-468): 56.2 µM
TGI (MDA-MB-468; read-out: pTGI (converted)): 17.8 µM
IC50 (MCF7): 27 µM
IC50 (A-431): 5 µM
logP [4]: 1.72
GI50 (K562): 5.13 µM
CC50 (K562; [13]): > 100 µM
TGI (K562; read-out: pTGI (converted)): > 100 µM
GI50 (A549): 0.38 µM
CC50 (A549; [13]): 17.8 µM
TGI (A549; read-out: pTGI (converted)): 2.14 µM
GI50 [5]: 4.07 µM
CC50 [5, 13]: > 100 µM
TGI ([5]; read-out: pTGI (converted)): 5.25 µM
GI50 (HOP-62): 2.4 µM
CC50 (HOP-62; [13]): 18.2 µM
TGI (HOP-62; read-out: pTGI (converted)): 5.37 µM
GI50 [6]: 4.07 µM
CC50 [6, 13]: 69.2 µM
TGI ([6]; read-out: pTGI (converted)): 10 µM
CC50 (NCI-H322M): > 100 µM
GI50 (NCI-H460): 0.537 µM
CC50 (NCI-H460; [13]): 8.71 µM
TGI (NCI-H460; read-out: pTGI (converted)): 2.4 µM
GI50 (NCI-H522): 3.09 µM
CC50 (NCI-H522; [13]): 53.7 µM
TGI (NCI-H522; read-out: pTGI (converted)): 8.71 µM
GI50 [7]: 2.57 µM
CC50 [7, 13]: 44.7 µM
TGI ([7]; read-out: pTGI (converted)): 10.2 µM
GI50 (HT-29): 3.8 µM
CC50 (HT-29; [13]): > 100 µM
TGI (HT-29; read-out: pTGI (converted)): > 100 µM
GI50 (SW-620): 3.89 µM
CC50 (SW-620; [13]): 56.2 µM
TGI (SW-620; read-out: pTGI (converted)): 14.5 µM
GI50 (SF-268): 3.16 µM
CC50 (SF-268; [13]): 66.1 µM
TGI (SF-268; read-out: pTGI (converted)): 10.7 µM
GI50 [8]: 2.29 µM
CC50 [8, 13]: 28.8 µM
TGI ([8]; read-out: pTGI (converted)): 6.03 µM
GI50 (U-251): 2.82 µM
CC50 (U-251; [13]): 74.1 µM
TGI (U-251; read-out: pTGI (converted)): 9.33 µM
GI50 (SK-MEL-28): 4.17 µM
CC50 (SK-MEL-28; [13]): 45.7 µM
TGI (SK-MEL-28; read-out: pTGI (converted)): 15.5 µM
GI50 (SK-MEL-5): 2.4 µM
CC50 (SK-MEL-5; [13]): 24.5 µM
TGI (SK-MEL-5; read-out: pTGI (converted)): 6.03 µM
GI50 [9]: 2.51 µM
CC50 [9, 13]: 43.7 µM
TGI ([9]; read-out: pTGI (converted)): 7.59 µM
GI50 (IGROV-1): 2.88 µM
CC50 (IGROV-1; [13]): 55 µM
TGI (IGROV-1; read-out: pTGI (converted)): 8.32 µM
GI50 [10]: 5.75 µM
CC50 [10, 13]: 56.2 µM
TGI ([10]; read-out: pTGI (converted)): 20 µM
GI50 [11]: 3.02 µM
LC50 [11]: > 100 µM
TGI ([11]; read-out: pTGI (converted)): 8.13 µM
GI50 [12]: 3.24 µM
LC50 [12]: > 100 µM
TGI ([12]; read-out: pTGI (converted)): 10.7 µM
GI50 (SK-OV-3): 2.57 µM
CC50 (SK-OV-3; [13]): 35.5 µM
TGI (SK-OV-3; read-out: pTGI (converted)): 6.03 µM
Retention_time: 0.89 min
